In paper PMC3343186 (Nature, 2012):

What was measured:
[1] = test system: metabolic genes in DIO mice tissues; test: Metabolic gene expression in liver, WAT and skeletal muscle of DIO mice; format: in vivo; conditions: 100mg/kg i.p. b.i.d., 30 days
Procedure, shortened: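 Diet-induced obese C57BL6 mice, 20 weeks old, had 14 weeks on high-fat diet (20% carbohydrate, 60% fat) and continued on it under twice-daily i.p. dosing. Liver, WAT and skeletal muscle mRNA was quantified by QPCR, normalised to Cyclophilin b. n=6-10.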

C57Bl6 mice [2] = test: Circadian wheel running activity under constant darkness; format: in vivo; conditions: single dose 100 mg/kg i.p. at CT6
Procedure, shortened: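 C57Bl6 mice in wheel cages were kept 7 days on 12h:12h L:D, then moved to constant darkness. After 12 days in D:D, mice received a single i.p. injection of vehicle or test compound at CT6.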

ob/ob mice = test: ob/ob mice, 12-day dosing; format: in vivo; conditions: 100 mg/kg i.p. b.i.d., 12-days
Procedure, shortened: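 Leptin-deficient ob/ob mice were dosed 100 mg/kg i.p. twice daily for 12 days. Body weight and body fat content were tracked; glucose and insulin tolerance were also assessed. Mean ± s.e.m., n=6-10.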

[3] = test system: diet-induced obese C57BL6 mice; test: Diet-induced obese mice, 30-day treatment; format: in vivo; conditions: DIO C57Bl6 mice, 100mg/kg i.p. b.i.d., 30 days
lean C57Bl6 mice = test: Fasting plasma TG and Chol in lean C57Bl6 mice; format: in vivo; conditions: 100 mg/kg i.p. b.i.d., 10 days
Procedure, shortened: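 Lean C57Bl6 mice were given 100 mg/kg i.p. twice daily at CT0 and CT12 for 10 days, then fasting plasma triglycerides and total cholesterol were measured. Mean ± s.e.m., n=6-10.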

C57Bl6 mice [4] = test: Circadian locomotor activity under L:D; format: in vivo; conditions: L:D 12h:12h, single injection
Procedure, shortened: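 Wheel-running actograms were recorded in C57Bl6 mice kept on 12:12 L:D after single i.p. injections of vehicle or test compound. The protocol was otherwise as in the constant-darkness wheel experiment. n=6-10.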

[5] = cited from earlier work
REV-ERBα = target: T1, REV-ERBα (Homo sapiens, UniProt P20393); format: cell-based; conditions: HEK293 cells, comparison with SR9011 and SR9009
T1 sequence (P20393 284-614 limits assumed): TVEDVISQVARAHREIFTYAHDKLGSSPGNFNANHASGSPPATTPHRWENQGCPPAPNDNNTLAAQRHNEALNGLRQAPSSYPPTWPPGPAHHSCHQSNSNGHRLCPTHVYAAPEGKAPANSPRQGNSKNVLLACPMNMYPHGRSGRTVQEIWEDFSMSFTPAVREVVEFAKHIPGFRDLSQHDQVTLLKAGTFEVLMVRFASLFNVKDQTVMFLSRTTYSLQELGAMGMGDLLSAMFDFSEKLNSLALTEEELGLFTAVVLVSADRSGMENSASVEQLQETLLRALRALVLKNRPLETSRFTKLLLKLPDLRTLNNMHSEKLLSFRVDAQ

[6] = test system: metabolic genes in white adipose tissue (WAT); test: Circadian gene expression in white adipose tissue after single dose; format: in vivo, mice
Procedure, shortened: (§1)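 Male C57BL6 mice, 8-10 weeks, housed on 12h:12h L:D or in constant darkness, received a single 100 mg/kg i.p. dose at CT0. Groups (n=6) were sacrificed at CT0, CT6, CT12 and CT18; tissue mRNA measured by real-time QPCR. Data double plotted; mean ± s.e.m.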

SCN explants (Per2:luc) = test: Bioluminescence of SCN explants from Per2:luc reporter mouse; format: cell-based; conditions: 5 μM
[7] = test system: metabolic genes in skeletal muscle; test: Circadian gene expression in skeletal muscle after single dose; format: in vivo, mice; conditions: single dose 100 mg/kg i.p. at CT0
Procedure, shortened: as §1

[8] = test system: clock and metabolic genes in the liver; test: Circadian gene expression in liver after single dose; format: in vivo, mice
Procedure, shortened: as §1

Balb/c or C57Bl6 mice = test: Body weight and fat mass in lean mice on chronic dosing; format: in vivo
Procedure, shortened: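 Balb/c mice given 100 mg/kg i.p. twice daily at CT0 and CT12 for 12 days; body weight and fat mass followed over treatment. Mean ± s.e.m., n=6-10 mice.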

[9] = test system: REV-ERB responsive genes in the liver; test: Expression of REV-ERB responsive genes in liver after 6-day dosing; format: in vivo, mice; conditions: various doses i.p., b.i.d., 6-days
C57Bl6 mice [10] = test: Comprehensive laboratory animal monitoring system; format: in vivo
Procedure, shortened: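 C57Bl6 mice in CLAMS cages were dosed 100 mg/kg i.p. twice daily at CT0 and CT12 for 10 days. Oxygen consumption (VO2) and RER were recorded across diurnal and nocturnal phases. Fat mass was measured by DEXA after the run. Mean ± s.e.m., n=6-10.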

[11] = test system: core clock genes in the hypothalamus; test: Core clock gene expression in hypothalamus; format: in vivo, mice
[12] = single dose 100 mg/kg i.p. at CT0
[13] = C57Bl6 mice, 100mg/kg i.p. b.i.d., 10 days
[14] = D:D, 100 mg/kg i.p. single dose at CT0

CCOC(=O)N1CCC(CN(Cc2ccc(Cl)cc2)Cc2ccc([N+](=O)[O-])s2)C1 (centres unmarked) [SR9009]
Cpt1b expression in skeletal muscle [1]: induced the expression
Fasn expression in liver [1]: significant decrease
Hk1 expression in skeletal muscle [1]: induced the expression
Hmgcr expression in liver [1]: significant decrease
Pkm2 expression in skeletal muscle [1]: induced the expression
Ppargc1b expression in skeletal muscle [1]: induced the expression
Scd1 expression in liver [1]: significant decrease
Srebf2 expression in liver [1]: significant decrease
Ucp3 expression in skeletal muscle [1]: induced the expression
expression of genes encoding enzymes involved in TG synthesis in WAT [1]: decrease in expression
locomotor activity during the subject dark phase (C57Bl6 mice [2]): loss of the subsequent active period
glucose or insulin tolerance (ob/ob mice): no significant alterations
weight gain (ob/ob mice): suppressed the degree of weight gain
decrease in plasma insulin levels (trend) [3]: 35%
decrease in plasma leptin [3]: 80%
decrease in plasma total cholesterol (Chol) ([3]; fasting): 47%
decrease in plasma triglycerides (TGs) ([3]; fasting): 12%
reduction of plasma glucose ([3]; fasting): 19%
reduction of plasma non-esterified fatty acids (NEFA) ([3]; fasting): 23%
decrease in proinflammatory cytokine IL-6 ([3]; plasma): 72%
plasma total cholesterol (lean C57Bl6 mice): reduce the levels
plasma triglycerides (lean C57Bl6 mice): reduce the levels
delay in the onset of locomotor activity (C57Bl6 mice [4]): 1 to 3 h

CC(C)(C)OC(=O)CN(Cc1ccc(Cl)cc1)Cc1ccc([N+](=O)[O-])s1 [GSK4112]
plasma exposure [5]: no plasma exposure
activity in GAL4-REV-ERBα and GAL4-REV-ERBβ cotransfection assays (REV-ERBα): limited activity

CCCCCNC(=O)N1CCC(CN(Cc2ccc(Cl)cc2)Cc2ccc([N+](=O)[O-])s2)C1 (centres unmarked) [SR9011]
Nocturnin (Ccrn4l) expression in adipose tissue ([6]; single dose): suppression
Dgat1 expression in WAT [6, 12]: suppressed
Dgat 2 expression in WAT [6, 12]: suppressed
Hsl expression in WAT [6, 12]: suppressed
Mgat circadian expression in WAT [6, 12]: disturbed
Plin1 expression in WAT [6, 12]: suppressed
amplitude of the oscillations in SCN explants (SCN explants (Per2:luc)): suppressed the amplitude
circadian oscillations in SCN explants (SCN explants (Per2:luc)): reversible inhibition of circadian oscillations
period of the oscillations in SCN explants (SCN explants (Per2:luc)): no effect on the period
locomotor activity during the subject dark phase (C57Bl6 mice [2]): loss of the subsequent active period
Cpt1b expression in skeletal muscle [7]: elevated
Hk1 expression in skeletal muscle [7]: increase
Pkm2 expression in skeletal muscle [7]: increase
Pppargc1b expression in skeletal muscle [7]: elevated
Ucp3 expression in skeletal muscle [7]: elevated
Nampt gene expression in the liver ([8]; single dose): suppressed the circadian rhythm
Nocturnin (Ccrn4l) expression in hepatic tissue ([8]; single dose): suppression
Bmal1 expression in liver [8, 12]: unaffected
Cyp7a1 expression in liver [8, 12]: decreased
Fasn expression in liver [8, 12]: phase shifted
Npas2 expression in liver [8, 12]: unaffected
Per2 expression pattern in liver [8, 12]: altered
Ppargc1a circadian expression in liver [8, 12]: suppressed
Ppargc1b circadian expression in liver [8, 12]: suppressed
Scd1 expression in liver [8, 12]: suppressed
Srebf1 expression in liver [8, 12]: suppressed
Srebf2 expression in liver [8, 12]: decreased
Hmgcr expression in liver ([8]; single dose 100 mg/kg i.p. at CT0, acute model): unaffected
plasma total cholesterol (lean C57Bl6 mice): reduce the levels
plasma triglycerides (lean C57Bl6 mice): reduce the levels
body weight and fat mass (Balb/c or C57Bl6 mice; 100mg/kg, i.p., b.i.d., 12 days): weight loss due to decreased fat mass
food intake (Balb/c or C57Bl6 mice; chronic administration, data not shown): not affected
Cyp7a1 expression in liver [9]: dose-dependently suppressed
Serpine1 expression in liver [9]: dose-dependent suppression
increase in nocturnal food consumption (C57Bl6 mice [10]; [13]): 10%
increase in oxygen consumption (VO2) (C57Bl6 mice [10]; [13]): 5%
rate of food intake (C57Bl6 mice [10]; [13]): no effect
respiratory exchange ratio (C57Bl6 mice [10]; [13]): no change
total daily food intake (C57Bl6 mice [10]; [13]): no effect
decrease in movement (C57Bl6 mice [10]; C57Bl6 mice, 100mg/kg i.p. b.i.d., 10 days, x-axis beam breaks): 15%
fat mass (DEXA) vs. vehicle (C57Bl6 mice [10]; after 10-day CLAMS experiment): decrease in fat mass
delay in the onset of locomotor activity (C57Bl6 mice [4]): 1 to 3 h
circadian pattern of Rev-erbα expression in hypothalamus ([11]; D:D conditions): completely suppressed
Bmal1 expression in hypothalamus [11, 14]: left shift in the phase
Cry2 expression in hypothalamus [11, 14]: suppressed
Per2 expression amplitude in hypothalamus [11, 14]: enhanced
circadian pattern of expression of Npas2 in hypothalamus [11, 14]: completely eliminated
pattern of expression of Clock in hypothalamus [11, 14]: enhanced amplitude of the oscillation
circadian pattern of Rev-erbα expression in hypothalamus ([11]; L:D conditions): no effect
